Screening data: PubChem, Broad Institute
Only a selection was taken, and hits are over-represented in it overall.
IDH1 mut inh: inhibitors of human IDH1 R132H; O75874; IDH1 R132H reductase, diaphorase/resazurin fluorescence, 60 min; inhibition, % at 10 µM; 70,000 compounds, 0.18% hits; in the data active = inhibition above about 34%; inconclusive = no clear call, values can overlap the other calls; inactive = below about 11%;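 also: 0% = DMSO and 100% = no enzyme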
Target sequence (O75874 whole entry R132H): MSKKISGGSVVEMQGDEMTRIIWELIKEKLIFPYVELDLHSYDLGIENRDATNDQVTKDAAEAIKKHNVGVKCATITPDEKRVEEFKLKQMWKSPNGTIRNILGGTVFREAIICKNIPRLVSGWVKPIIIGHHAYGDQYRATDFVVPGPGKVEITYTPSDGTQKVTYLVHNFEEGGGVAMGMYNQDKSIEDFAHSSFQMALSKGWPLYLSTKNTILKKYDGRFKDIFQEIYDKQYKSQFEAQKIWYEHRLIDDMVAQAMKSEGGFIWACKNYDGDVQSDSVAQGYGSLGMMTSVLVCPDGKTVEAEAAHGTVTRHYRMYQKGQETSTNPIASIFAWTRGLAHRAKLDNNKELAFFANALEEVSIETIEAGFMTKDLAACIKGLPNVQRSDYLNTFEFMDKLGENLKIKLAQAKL
GASC1 inh: inhibitors of human demethylase GASC-1 KDM4C; Q9H3R0; GST-KDM4C 2-372, H3K9me3 peptide, LANCE TR-FRET; inhibition, % at 12.5 µM; 96,000 compounds, 0.15% hits; AID 720574;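 active = mean replicate inhibition above about 25%, with at least 55% of replicates also reaching it, limit read from the data, passing the limit was not always enough; inconclusive = only one of those two conditions met; inactive = neither condition met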
Target sequence (Q9H3R0 2-372 limits assumed): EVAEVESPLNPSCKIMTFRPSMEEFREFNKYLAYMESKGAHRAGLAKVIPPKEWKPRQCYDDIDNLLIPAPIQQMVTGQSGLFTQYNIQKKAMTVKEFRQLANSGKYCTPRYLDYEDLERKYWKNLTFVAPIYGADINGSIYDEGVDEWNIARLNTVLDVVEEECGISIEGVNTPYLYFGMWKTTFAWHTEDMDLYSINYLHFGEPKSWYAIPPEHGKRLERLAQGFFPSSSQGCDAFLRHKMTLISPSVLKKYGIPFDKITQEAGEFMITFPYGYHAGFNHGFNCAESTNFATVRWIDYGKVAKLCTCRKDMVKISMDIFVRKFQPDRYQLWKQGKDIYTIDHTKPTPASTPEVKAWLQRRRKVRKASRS
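Material: GST-tagged GASC-1 (JMJD2C) catalytic fragment, aa 2-372. Input: enzyme final amount 10 nM. Medium: HEPES buffer, pH 7.5, plus ascorbate. Reagent: H3K9me3 peptide substrate, Fe(II), 2-oxoglutarate. Doses: single dose. Times: reaction 30 min RT, detection step 1 h RT. Measured by: LANCE TR-FRET. Evaluation: Fall in 671/618 emission ratio as inhibition.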
T cruzi growth-1: T. cruzi proliferation inhibition | inhibition, % at 8.34 µM | 77,000 compounds, 5.9% hits | T. cruzi beta-gal in NIH3T3, GalScreen luminescence, 90 h | AID 624255;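 active = mean inhibition above about 93%, with at least 55% of replicates each passing it, limit read from the data, passing the limit was not always enough; inconclusive = only one of those two conditions holds; inactive = neither condition holds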
T cruzi growth-2: inhibitors of T. cruzi proliferation. shares compounds with T cruzi growth-1. 5,600 compounds, 72% hits. AID 651739. inhibition, % at 8.35 µM. T. cruzi beta-gal in NIH3T3, GalScreen luminescence, 90 h;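 active = mean replicate inhibition above about 95% and at least 55% of replicates individually reaching it, limit read from the data; inconclusive = only one of the two criteria is met; inactive = neither criterion is met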
T cruzi growth-3: inhibitors of T. cruzi proliferation. inhibition, % at 2.09 µM. AID 651740. 5,600 compounds, 21% hits. T. cruzi beta-gal in NIH3T3, GalScreen luminescence, 90 h. shares compounds with T cruzi growth-1;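 active = mean inhibition above about 95%, with at least 55% of replicates also reaching it, limit read from the data; inconclusive = meets just one of the two conditions; inactive = meets neither condition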;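 also: plate controls were neutral control median for no effect and positive control median for full effect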
3T3 cytotox: cytotoxicity in mouse NIH/3T3 fibroblasts; shares compounds with T cruzi growth-1; NIH/3T3 viability, CellTiter-Glo ATP luminescence, 90 h; cytotoxicity (signal decrease), % at 8.35 µM; 5,600 compounds, 14% hits; AID 651742;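 active = mean signal decrease across replicates above about 35% based on untreated-well scatter, with enough replicates individually passing, limit read from the data; inconclusive = no rule stated though some were filed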;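 also: 0% = median of neutral control wells and 100% = median of positive control wells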
NIH3T3 tox 2: cytotoxicity in mouse NIH/3T3 fibroblasts. shares compounds with T cruzi growth-1. NIH/3T3 viability, CellTiter-Glo ATP luminescence, 90 h. inhibition, % at 24.9 µM. 5,600 compounds, 56% hits. AID 651744;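 active = mean loss of cell viability signal at or above a set limit, and enough replicates individually reaching it; inconclusive = meets only the mean limit or only the replicate share; inactive = meets neither condition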;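 also: 0% = median of neutral control wells and 100% = median of positive control wells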
An asterisk follows results filed as active; ? = inconclusive; / = no result shown; ! = not confirmed by another sample.

SMILES	IDH1 mut inh	GASC1 inh	T cruzi growth-1	T cruzi growth-2	T cruzi growth-3	3T3 cytotox	NIH3T3 tox 2
CCS(=O)(=O)N1[C@H](C#N)[C@@H](c2ccc(-c3cccc(F)c3)cc2)[C@@H]1CO	/	-2.5	4.6	/	/	/	/
CCCNC(=O)[C@@H]1[C@@H](CO)[C@@H]2Cn3c(ccc(C4=CCCC4)c3=O)[C@H]1N2	/	4.3	99.6*	-3.6	-18.8	-1.5	-6.8
C[C@@H]1CN([C@H](C)CO)S(=O)(=O)c2ccc(-c3ccccc3)cc2O[C@H]1CN(C)Cc1ccncc1	/	0.3	-22.0	/	/	/	/
O=C(Nc1nccs1)[C@H]1[C@H](CO)[C@H]2Cn3c(ccc(-c4ccccc4)c3=O)[C@H]2N1CC1CCCC1	/	-0.3	98.0*	105.8*	56.7	27.2	64.2*
CCCNC(=O)C[C@H]1CC[C@@H]2[C@H](COc3ccc(NS(=O)(=O)CC)cc3C(=O)N2C)O1	/	1.5	7.1	/	/	/	/
CO[C@@H]1CN(C)C(=O)c2cc(NC(=O)c3nc4ccccc4s3)ccc2OC[C@@H](C)N(Cc2cccnc2)C[C@H]1C	-0.4	1.2	/	/	/	/	/
COc1ccc(CN(C)C[C@H]2OCCCC[C@@H](C)Oc3ccc(NS(=O)(=O)c4cn(C)cn4)cc3C(=O)N([C@H](C)CO)C[C@H]2C)cc1	/	1.2	7.3	/	/	/	/
CC(C)C#Cc1ccc2c(c1)O[C@H](CN(C)Cc1ccccn1)[C@@H](C)CN([C@H](C)CO)S2(=O)=O	-6.7	/	?	102.4*	73.5	65.1*	53.7*
COc1ccc(S(=O)(=O)N(C)C[C@@H]2OCCCC[C@@H](C)Oc3ccc(NC(=O)Nc4ccccc4)cc3C(=O)N([C@H](C)CO)C[C@H]2C)cc1	-0.7	-3.6	103.9*	104.2*	62.0	-16.8	17.0
C[C@@H]1CCCCO[C@@H](CN(C)Cc2ccncc2)[C@H](C)CN([C@@H](C)CO)C(=O)c2cc(NC(=O)Nc3ccc(C(F)(F)F)cc3)ccc2O1	0.6	2.1	86.4	/	/	/	/
C[C@H](CO)N1C[C@H](C)[C@H](CN(C)Cc2ccc(C(=O)O)cc2)Oc2c(NC(=O)NC3CCCCC3)cccc2C1=O	2.7	0.7	63.3	/	/	/	/
Cc1ccc(S(=O)(=O)Nc2ccc3c(c2)C(=O)N([C@@H](C)CO)C[C@@H](C)[C@@H](CN(C)Cc2ccc4c(c2)OCO4)OCCCC[C@H](C)O3)cc1	/	-0.3	?	86.1	?	60.6*	104.2*
C[C@@H]1CN([C@@H](C)CO)C(=O)c2cc(/C=C/c3ccccc3)cnc2O[C@H]1CN(C)C(=O)C1CC1	-0.1	3.9	75.8	/	/	/	/
C[C@@H]1CN([C@H](C)CO)C(=O)c2cc(NC(=O)Nc3ccccc3)ccc2O[C@@H](C)CCCCO[C@@H]1CN(C)Cc1ccc(Cl)c(Cl)c1	/	-0.2	70.0	/	/	/	/
C[C@@H]1CN([C@H](C)CO)S(=O)(=O)c2ccc(C3=CCCC3)cc2O[C@@H]1CN(C)C(=O)c1ccc(F)cc1	6.6	1.3	/	/	/	/	/
O=C(C[C@@H]1C[C@H]2c3cc(NC(=O)NC4CCCCC4)ccc3O[C@H]2[C@@H](CO)O1)NCc1ccccn1	0.1	-2.0	/	/	/	/	/
CCCC#Cc1ccc2c(c1)O[C@@H](CN(C)Cc1cccnc1)[C@@H](C)CN([C@H](C)CO)S2(=O)=O	14.9	1.5	108.9*	101.1*	96.2*	?	29.5*
Cc1ccc(NC(=O)CN(c2cccc(F)c2)S(C)(=O)=O)cc1	-0.5	/	/	/	/	/	/
COCCN(C[C@@H]1N[C@@H](CO)[C@H]1c1ccc(-c2cccc(F)c2)cc1)C(C)=O	/	0.9	?	27.4	-2.9	-12.1	13.7
O=C(C1CCCC1)N1CCCCN2[C@H](CO)[C@H](c3ccc(C#CC4(O)CCCC4)cc3)[C@@H]2C1	/	/	102.6*	98.5*	75.6	8.9	25.8
CC1Cc2ccc3c(c2C(O)C1)C(=O)c1cccc(O)c1C3O (stereo not given)	0.0	/	/	/	/	/	/
COc1ccc(C#Cc2ccc([C@H]3[C@@H](CO)N4CCCCN(C(=O)Nc5cccc(F)c5)C[C@@H]34)cc2)cc1	/	-3.6	112.2*	100.9*	108.7*	23.3	18.2
CC(C)CC#Cc1ccc2c(c1)O[C@@H](CN(C)C(=O)NC(C)C)[C@H](C)CN([C@H](C)CO)S2(=O)=O	6.5	-4.0	50.5	/	/	/	/
CCCNC(=O)N(C)C[C@@H]1Oc2cc(-c3ccncc3)ccc2S(=O)(=O)N([C@@H](C)CO)C[C@H]1C	0.9	1.1	110.8*	96.8*	85.1	2.2	9.8
C[C@H](CO)N1C[C@H](C)[C@H](CN(C)Cc2ccc3c(c2)OCO3)Oc2cc(C#CCN(C)C)ccc2S1(=O)=O	0.0	0.5	76.4	/	/	/	/
SMILES	IDH1 mut inh	GASC1 inh	T cruzi growth-1	T cruzi growth-2	T cruzi growth-3	3T3 cytotox	NIH3T3 tox 2
C[C@@H]1CN([C@@H](C)CO)C(=O)c2cc(NS(=O)(=O)c3ccc(Cl)cc3)ccc2O[C@@H](C)CCCCO[C@H]1CN(C)S(=O)(=O)c1ccccc1	-1.2	-0.5	119.7*	108.4*	52.8	11.2	4.3
C[C@H](CO)N1C[C@H](C)[C@H](CN(C)C(=O)CCCN(C)C)OCCCC[C@H](C)Oc2ccc(NC(=O)c3ccccc3)cc2C1=O	/	1.4	-6.0	/	/	/	/
O=C(Nc1cc(F)ccc1F)N1CCCCN2[C@H](CO)[C@H](c3ccc(-c4ccncc4)cc3)[C@@H]2C1	/	-1.6	75.6	/	/	/	/
Cc1noc(C)c1S(=O)(=O)N(C)C[C@@H]1OCCCC[C@@H](C)Oc2ccc(NC(=O)Nc3cccc4ccccc34)cc2C(=O)N([C@H](C)CO)C[C@@H]1C	-1.0	0.6	59.2	/	/	/	/
CC(C)CC#Cc1cnc2c(c1)C(=O)N([C@@H](C)CO)C[C@@H](C)[C@H](CN(C)Cc1cccc(F)c1)O2	-0.9	-2.0	103.3*	104.3*	82.6	27.4	107.5*
Cc1cc(OCC(=O)Nc2cccc(C(=O)O)c2)cc(C)c1Cl	0.6	/	/	/	/	/	/
C[C@H](CO)N1C[C@H](C)[C@@H](CN(C)Cc2ccc(Oc3ccccc3)cc2)Oc2ccc(NC(=O)Nc3ccc4c(c3)OCO4)cc2C1=O	/	1.6	?	110.8*	-23.6	14.6	-2.3
COCC#Cc1ccc([C@@H]2[C@@H](CO)N3CCCCN(S(=O)(=O)c4ccc(OC)cc4)C[C@@H]23)cc1	/	-0.4	71.9	/	/	/	/
Cc1ccc(S(=O)(=O)N(C)C[C@H]2OCCCC[C@@H](C)Oc3ccc(NC(=O)c4ccccc4)cc3C(=O)N([C@H](C)CO)C[C@@H]2C)cc1	/	-1.0	44.1	/	/	/	/
C[C@@H]1CN([C@@H](C)CO)S(=O)(=O)c2ccc(Br)cc2O[C@H]1CN(C)Cc1ccccn1	-2.6	0.3	106.7*!	88.7	17.3	4.6	52.7*
